# pIC50: −log10 of the molar value. Several values for one entry are separate records, joined by “and”; a condition that tells them apart may be missing. Identical values can stand only once.
# Columns and labels:
# [1] = test system: Mus musculus; assay: In vivo biodistribution in mice liver bearing intracerebral GL261 gliomas at the dose of 10 microg of boron/g/day; format: ADME, organism-based
# In short: (§1)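 C57Bl/6 mice implanted stereotactically in brain (2.5–3.0 mm deep) with 10^5 GL261 cells in serum-free DMEM with 1.5% agarose. Polyamine-deficient diet and 2% DFMO water for 3 days, then Alzet pump infusion at 10 μg boron/g per day for 3 days with diet and DFMO continued. Five mice; tissue boron by DCP-AES, mean ± SD.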
# [2] = In vitro cellular uptake by F98 glioma cells after 48 hr incubation in the presence of 5.1 micro g of B/mL media concentration; format: functional, Rattus norvegicus
# In short: (§2)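 5×10^6 F98 cells per flask in DMEM with 10% FBS for 24 h. Medium then replaced with compound at the molar concentration matching the stated boron level, and cells held at 37 °C, 5% CO2. Cells washed three times with PBS, detached with trypsin-EDTA and digested in H2SO4/H2O2. Boron in media and cells by DCP-AES; 10^9 cells ≈ 1 g.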
# [3] = test system: Mus musculus; assay: In vivo biodistribution in mice kidney bearing intracerebral GL261 gliomas at the dose of 10 microg of boron/g/day; format: ADME, organism-based; in short: as §1
# [4] = test system: Nucleic Acid; assay: Concentration required to decrease the fluorescence of the ethidium bromide-calf thymus DNA complex by 50%; format: nucleic-acid assay, Bos taurus
# In short: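 Calf thymus DNA (10 μg) in 2 mM HEPES, 10 μM EDTA, 9.4 mM NaCl, pH 7.0, with 1.6 μM ethidium bromide. Polyamine added stepwise in aliquots. Fluorescence read at excitation 546 nm and emission 598 nm. IC50 is the concentration that lowers complex fluorescence by 50%.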
# [5] = In Vitro Toxicity measured as the conc. required for 50% reduction in SRBabsorbance by F98 glioma cells; format: functional, Rattus norvegicus
# In short: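 F98 rat glioma cells, 10,000/well in DMEM with 10% FBS, grown overnight at 37 °C, 5% CO2. Then exposed 24 h to varying compound concentrations. Fixed with cold TCA (1 h, 4 °C), stained 20 min with 0.4% SRB in 1% acetic acid, dye solubilized in 10 mM Tris base, A492 read. Six replicates per concentration, expressed as % untreated control; IC50 = 50% reduction.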
# [6] = organism: Rattus norvegicus; assay: In vitro cellular uptake by F98 glioma cells after 48 hr incubation in the presence of 5.4 micro g of B/mL media concentration; format: functional; in short: as §2
# [7] = organism: Rattus norvegicus; assay: In vitro cellular uptake by F98 glioma cells after 24 h incubation in the presence of 5.4 ug of B/mL media concentration; format: functional; in short: as §2
# [8] = organism: Rattus norvegicus; assay: In vitro cellular uptake by F98 glioma cells after 48 hr incubation in the presence of 0.5 micro g of B/mL media concentration; format: functional; in short: as §2
# [9] = organism: Rattus norvegicus; assay: In vitro cellular uptake by F98 glioma cells after 24 h incubation in the presence of 5.3 ug of B/mL media concentration; format: functional; in short: as §2
# [10] = organism: Rattus norvegicus; assay: In vitro cellular uptake by F98 glioma cells after 48 hr incubation in the presence of 5.3 micro g of B/mL media concentration; format: functional; in short: as §2
# [11] = In vitro concentration required for 50% reduction in the uptake of [3H]-TdR by F98 glioma cells; format: functional, Rattus norvegicus
# [12] = test system: Mus musculus; assay: In vivo biodistribution in mice muscle bearing subcutaneous B16 melanomas at the dose of 10 ug/g; format: ADME, organism-based, Muscle tissue
# [13] = test system: Mus musculus; assay: In vivo biodistribution in mice blood bearing subcutaneous B16 melanomas at the dose of 10 ug/g; format: ADME, organism-based
# [14] = test system: Mus musculus; assay: In vivo biodistribution in mice liver bearing subcutaneous B16 melanomas at the dose of 10 ug/g; format: ADME, organism-based
# [15] = test system: Mus musculus; assay: In vivo biodistribution in mice kidney bearing subcutaneous B16 melanomas at the dose of 10 ug/g; format: ADME, organism-based
# [16] = organism: Rattus norvegicus; assay: In vitro cellular uptake by F98 glioma cells after 24 h incubation in the presence of 0.5 ug of B/mL media concentration; format: functional
compound,measurement,setting,value
Cl.Cl.Cl.NCCCCN(CCCN)Cc1ccc(B(O)O)cc1,Biodistribution,[1],22.9 ug of B g-1
same,Ccellular,[2],114 ug of B (g of cells)-1
same,Biodistribution,[3],44 ug of B g-1
same,pIC50,[4],3.94
same,pIC50,[5],< 2.30
"3-(2-{4-[(4-Amino-butyl)-(3-amino-propyl)-amino]-butyl}-cyclopropyl)-propane-1,2-diol; trihydrochloride",Ccellular (ug of B (g of cells)-1),[6],104
same,Ccellular (ug of B (g of cells)-1),[7],51
same,Ccellular (ug of B (g of cells)-1),[8],9
"3-[2-(4-{(3-Amino-propyl)-[4-(3-amino-propylamino)-butyl]-amino}-butyl)-cyclopropyl]-propane-1,2-diol hydrochloride",Ccellular (ug of B (g of cells)-1),[9],60
same,Ccellular (ug of B (g of cells)-1),[8],20
same,Ccellular (ug of B (g of cells)-1),[10],83
NCCCCNCCCN [SPERMIDINE],pIC50,[4],3.98
same,pIC50,[5],< 4.00
NCCCNCCCCNCCCN [SPERMINE],pIC50,[4],5.52
same,pIC50,[5],< 4.00
"N1-(3-Amino-propyl)-N1-(4-cyclopropyl-butyl)-butane-1,4-diamine(B10H10) [listing 1 of 2 here]",pIC50,[11],4.66
same,Biodistribution,[12],9.8 ug of B g-1
same,Biodistribution,[13],9.3 ug of B g-1 and 12.5 ug of B g-1
same,Biodistribution,[14],74.8 ug of B g-1
same,pIC50,[4],3.83
same,Biodistribution,[15],201.3 ug of B g-1
"N1-(3-Amino-propyl)-N1-(4-cyclopropyl-butyl)-butane-1,4-diamine(B10H10) [listing 2 of 2 here]",Ccellular (ug of B (g of cells)-1),[16],65
same,Ccellular (ug of B (g of cells)-1),[8],43
"N*1*-{4-[2-(2-Amino-ethyl)-cyclopropyl]-butyl}-N*1*-(3-amino-propyl)-butane-1,4-diamine; trihydrochloride",Ccellular (ug of B (g of cells)-1),[6],116
same,Ccellular (ug of B (g of cells)-1),[7],51
same,Ccellular (ug of B (g of cells)-1),[8],19
"N,N'-Bis-(3-amino-propyl)-N-(4-cyclopropyl-butyl)-butane-1,4-diamine hydrochloride",Ccellular (ug of B (g of cells)-1),[8],64
"N-{4-[2-(2-Amino-ethyl)-cyclopropyl]-butyl}-N,N'-bis-(3-amino-propyl)-butane-1,4-diamine hydrochloride",Ccellular (ug of B (g of cells)-1),[9],82
same,Ccellular (ug of B (g of cells)-1),[8],15
same,Ccellular (ug of B (g of cells)-1),[10],229

# Reference: ChEMBL document CHEMBL1132627, “Synthesis and biological evaluation of boron-containing polyamines as potential agents for neutron capture therapy of brain tumors” (J Med Chem, 1999)
